Measurements taken from ChEMBL document CHEMBL4431325, “Design and Synthesis of Orally Bioavailable 4-Methyl Heteroaryldihydropyrimidine Based Hepatitis B Virus (HBV) Capsid Inhibitors” (J Med Chem, 2016).

Experiments:
[1] = Intrinsic clearance in mouse liver microsomes at 1 uM preincubated for 10 mins followed by NADPH addition measured up to 30 mins by LC-MS/MS analysis; format: ADME, Microsome; conditions: read-out: CLH
[2] = Intrinsic clearance in human liver microsomes at 1 uM preincubated for 10 mins followed by NADPH addition measured up to 30 mins by LC-MS/MS analysis; format: ADME, Microsome; conditions: read-out: CLH
[3] = Oral bioavailability in CD-1 mouse plasma administered as single dose by LC-MS/MS analysis; format: ADME, organism-based
Summary of the method: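 CD-1 mice (18-25 g) were used, with three mice per time point. The i.v. dose (5 mg/kg) was given in 6% Solutol/ethanol (1:1) plus 94% saline, and the oral dose (50 mg/kg) in 1% RC591. Blood was sampled at nine (i.v.) or eight (p.o.) time points into heparin. Plasma was analysed by LC-MS/MS, and parameters including F were derived noncompartmentally.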

[4] = Half life in CD-1 mouse plasma at 5 mg/kg, iv administered as single dose by LC-MS/MS analysis; format: ADME, organism-based
[5] = Half life in CD-1 mouse plasma at 50 mg/kg, po administered as single dose by LC-MS/MS analysis; format: ADME, organism-based
[6] = Volume of distribution at steady state in CD-1 mouse plasma at 5 mg/kg, iv administered as single dose by LC-MS/MS analysis; format: ADME, organism-based; conditions: read-out: Vdss
[7] = Drug uptake in CD-1 mouse heart at 5 mg/kg, iv or 50 mg/kg, po administered as single dose by LC-MS/MS analysis; format: ADME, organism-based; conditions: in vivo
[8] = Cmax in CD-1 mouse liver at 50 mg/kg, po administered as single dose by LC-MS/MS analysis; format: ADME, organism-based; parameters: dose 50 mg/kg, route oral
[9] = Cmax in CD-1 mouse plasma at 50 mg/kg, po administered as single dose by LC-MS/MS analysis; format: ADME, organism-based; parameters: dose 50 mg/kg, route oral
[10] = AUC (0 to t) in CD-1 mouse liver at 50 mg/kg, po administered as single dose by LC-MS/MS analysis; format: ADME, organism-based; conditions: in vivo
[11] = Oral bioavailability in CD-1 mouse plasma at 50 mg/kg administered as single dose by LC-MS/MS analysis; format: ADME, organism-based
[12] = Cmax in CD-1 mouse plasma at 5 mg/kg, iv administered as single dose by LC-MS/MS analysis; format: ADME, organism-based; parameters: dose 5 mg/kg, route intravenous
[13] = in vivo; conditions: CD-1, mouse, other tissue, po, 50 mg/kg
[14] = Clearance in CD-1 mouse plasma at 5 mg/kg, iv administered as single dose by LC-MS/MS analysis; format: ADME, organism-based
[15] = Drug uptake in CD-1 mouse brain at 5 mg/kg, iv or 50 mg/kg, po administered as single dose by LC-MS/MS analysis; format: ADME, organism-based; conditions: in vivo
[16] = Drug uptake in CD-1 mouse lung at 5 mg/kg, iv or 50 mg/kg, po administered as single dose by LC-MS/MS analysis; format: ADME, organism-based; conditions: in vivo
[17] = AUC (0 to t) in CD-1 mouse plasma at 5 mg/kg, iv administered as single dose by LC-MS/MS analysis; format: ADME, organism-based; conditions: in vivo
[18] = AUC (0 to t) in CD-1 mouse plasma at 50 mg/kg, po administered as single dose by LC-MS/MS analysis; format: ADME, organism-based; conditions: in vivo
[19] = Stability in CD-1 mouse liver by LC-MS/MS analysis; format: ADME, tissue-based
[20] = Drug metabolism in human liver microsomes assessed as aromatization of dihydropyrimidine core at 1 uM preincubated for 10 mins followed by NADPH addition measured up to 30 mins by LC-MS/MS analysis; format: ADME, Microsome; conditions: 0.5 h
[21] = Drug metabolism in mouse liver microsomes assessed as aromatization of dihydropyrimidine core at 1 uM preincubated for 10 mins followed by NADPH addition measured up to 30 mins by LC-MS/MS analysis; format: ADME, Microsome; conditions: 0.5 h

SMILES	CLint scaled at 1 µM [1] [mL/min/kg]	also measured
CC(C)OC(=O)C1=C(CN2CCOCC2)NC(c2nccs2)=NC1(C)c1ccc(F)cc1 (stereo unspecified)	88	
COC(=O)C1=C(CN2CC(F)(F)C[C@H]2C(=O)OC)NC(c2nccs2)=N[C@@]1(C)c1ccc(F)cc1	90	CLint scaled at 1 µM [2]: 23 mL/min/kg
CC1(c2ccc(F)cc2)N=C(c2nccs2)NC(CN2CCOCC2)=C1C(N)=O (stereo unspecified)	59	
COC(=O)C1=C(CN2CCCCC2)NC(c2nccs2)=NC1(C)c1ccc(F)cc1 (stereo unspecified)	88	
CC1(c2ccc(F)cc2)N=C(c2nccs2)NC(CN2CCOCC2)=C1C#N (stereo unspecified)	79	
COC(=O)C1=C(CN2CCCC(F)(F)C2)NC(c2nccs2)=NC1(C)c1ccc(F)cc1 (stereo unspecified)	89	
COC(=O)C1=C(CN2CCOCC2)NC(c2nccs2)=N[C@@]1(C)c1ccc(F)c(F)c1	89	
COC(=O)C1=C(COC(C(=O)O)C(F)(F)F)NC(c2nccs2)=NC1(C)c1ccc(F)cc1 (stereo unspecified)	24	
COC(=O)C1=C(CN2CCC(O)CC2)NC(c2nccs2)=NC1(C)c1ccc(F)cc1 (stereo unspecified)	81	
COC(=O)C1=C(C)NC(c2nccs2)=NC1(C)c1ccc(C#N)cc1 (stereo unspecified)	75	
COC(=O)C1=C(C)NC(c2nccs2)=NC1(C)c1ccc(S(C)(=O)=O)cc1 (stereo unspecified)	57	
COC(=O)C1=C(CN2CCOC[C@H]2C(=O)O)NC(c2nccs2)=N[C@@]1(C)c1ccc(F)cc1	80	CLint scaled at 1 µM [2]: 4.1 mL/min/kg
COC(=O)C1=C(C)NC(c2nccs2)=NC1(C)c1ccc(Cl)cc1 (stereo unspecified)	85	
CNC(=O)C1=C(CN2CCOCC2)NC(c2nccs2)=NC1(C)c1ccc(F)cc1 (stereo unspecified)	77	
COC(=O)C1=C(CN2CCCS2(=O)=O)NC(c2nccs2)=NC1(C)c1ccc(F)cc1 (stereo unspecified)	79	
COC(=O)C1=C(COCC(F)(F)F)NC(c2nccs2)=NC1(C)c1ccc(F)cc1 (stereo unspecified)	81	
COC(=O)C1=C(CN2CCOCC2)NC(c2nccs2)=N[C@@]1(C)c1ccc(F)cc1	81	bioavailability [3]: 1.5%
COC(=O)C1=C(CN2CC(OC)C2)NC(c2nccs2)=NC1(C)c1ccc(F)cc1 (stereo unspecified)	88	
COC(=O)C1=C(CN2CCC[C@@H]2C(=O)O)NC(c2nccs2)=N[C@@]1(C)c1ccc(F)cc1	60	
COC(=O)C1=C(C)NC(c2nccs2)=NC1(C)c1ccc(F)c(F)c1 (stereo unspecified)	83	

SMILES	CLint scaled at 1 µM [1] [mL/min/kg]	also measured
CC1(c2ccc(F)cc2)N=C(c2nccs2)NC(CN2CCOCC2)=C1c1ncco1 (stereo unspecified)	89	
COC(=O)C1=C(CN2CCOCC2(C)C)NC(c2nccs2)=NC1(C)c1ccc(F)cc1 (stereo unspecified)	88	
COC(=O)C1=C(CN2CCS(=O)(=O)CC2)NC(c2nccs2)=NC1(C)c1ccc(F)cc1 (stereo unspecified)	66	
CC1(c2ccc(F)cc2)N=C(c2nccs2)NC(CN2CCOCC2)=C1C(=O)O (stereo unspecified)	6	
COC(=O)C1=C(CN2CCNCC2)NC(c2nccs2)=NC1(C)c1ccc(F)cc1 (stereo unspecified)	39	
COC(=O)C1=C(CN2CC(F)(F)C[C@H]2C(=O)O)NC(c2nccs2)=N[C@@]1(C)c1ccc(F)cc1	84	half-life [4]: 10.8 min; half-life [5]: 48 min; Vd [6]: 0.22 L/kg; Drug uptake [7]: Not Active; Cmax [8]: 41200 ng/mL; Cmax [9]: 2470 ng/mL; AUCt [10]: 107000 µg/L/h; bioavailability [11]: 36%; Cmax [12]: 12400 ng/mL; Kp [13]: 20; clearance [14]: 55.3 mL/min/kg; CLint scaled at 1 µM [2]: 12 mL/min/kg; Drug uptake [15]: Not Active; Drug uptake [16]: Not Active; AUCt [17]: 1500 µg/L/h; AUCt [18]: 5420 µg/L/h
COC(=O)C1=C(CN2CCNC(=O)C2)NC(c2nccs2)=NC1(C)c1ccc(F)cc1 (stereo unspecified)	81	
COC(=O)C1=C(CN2CCC(F)(F)C2)NC(c2nccs2)=NC1(C)c1ccc(F)cc1 (stereo unspecified)	89	
COC(=O)C1=C(CN2CCC(O)C2)NC(c2nccs2)=NC1(C)c1ccc(F)cc1 (stereo unspecified)	83	
COC(=O)C1=C(CN(C)C2(C(=O)O)CC2)NC(c2nccs2)=NC1(C)c1ccc(F)cc1 (stereo unspecified)	42	
COC(=O)C1=C(CN2CCC[C@H]2C(=O)O)NC(c2nccs2)=N[C@@]1(C)c1ccc(F)cc1	14	CLint scaled at 1 µM [2]: 2.3 mL/min/kg
COC(=O)C1=C(Cn2ccnc2)NC(c2nccs2)=NC1(C)c1ccc(F)cc1 (stereo unspecified)	69	
COC(=O)C1=C(CN2CCC(F)(F)CC2)NC(c2nccs2)=NC1(C)c1ccc(F)cc1 (stereo unspecified)	88	
COC(=O)C1=C(CN2CCOCC2=O)NC(c2nccs2)=NC1(C)c1ccc(F)cc1 (stereo unspecified)	80	
COC(=O)C1=C(CN2CCC(C(F)(F)F)C2)NC(c2nccs2)=NC1(C)c1ccc(F)cc1 (stereo unspecified)	88	
COC(=O)C1=C(CN2CCOC[C@@H]2C(=O)O)NC(c2nccs2)=N[C@@]1(C)c1ccc(F)cc1	61	
COC(=O)C1=C(COC2CCOC2)NC(c2nccs2)=NC1(C)c1ccc(F)cc1 (stereo unspecified)	79	
COC(=O)C1=C(CN2CC3CC2CO3)NC(c2nccs2)=NC1(C)c1ccc(F)cc1 (stereo unspecified)	84	
COC(=O)C1=C(C)NC(c2ncc(F)cc2F)=N[C@H]1c1ccc(F)cc1Cl		Stability [19]: Unstable; Drug metabolism [20]: Metabolite_Detected; Drug metabolism [21]: Metabolite_Detected
